PubChem BioAssay AID623919 (The Scripps Research Institute Molecular Screening Center, 2012)
Calls of active or inactive are those of the source.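 Rule for the calls: active = recombination in E. coli crosses cut more than 4-fold against the solvent-only control; inactive = cut of 4-fold or less.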

system: E. coli V66 Hfr conjugational recombination, colony counts; test: Hfr conjugational cross recombinant frequency reduction – V66 E. coli, colony formation, powder samples, 100 µM, counter-screen for AddAB inhibitor project, late-stage follow-up (AID 623919); conditions: at 100 µM; active compounds read high
Outline: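 repeats = duplicate experiments | material = E. coli V66 recipient with Hfr donor | read-out basis = fold reduction in recombinant frequency versus DMSO, viability-adjusted | times = 1 h compound exposure plus 30 min mating | buffer or medium = LB broth | controls = DMSO-only culture | compound dosing = single 100 µM dose | technique = differential plating colony counts | also added = Hfr donor, 1:10 donor-to-recipient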

| SMILES | fold reduction of recombination |
| --- | --- |
| N#Cc1c(NC(=O)c2ccco2)sc2c1CCC2 | 1 (inactive) |
| N#Cc1c(NC(=O)c2ccccc2)sc2c1CCC2 | 1 (inactive) |
| CCn1cc(C(=O)O)c(=O)c2cnc(N3CCN(C(=S)NC4CC5CCC4C5)CC3)nc21 (stereo not drawn) | 1 (inactive) |
| NC(=O)c1ccsc1NC(=O)COC(=O)c1ccc([N+](=O)[O-])o1 | 1.6 (inactive) |
| Nc1c(NC(=O)c2ccc([N+](=O)[O-])o2)sc2c1CCCC2 | 1 (inactive) |
| CCn1cc(C(=O)O)c(=O)c2cnc(N3CCN(C(=S)Nc4ccccc4C)CC3)nc21 | 1 (inactive) |
| Cc1ccc(C(=O)Nc2sc3c(c2C#N)CCCCC3)o1 | 3 (inactive) |
| CCn1cc(C(=O)O)c(=O)c2cnc(N3CCN(C(=S)Nc4ccccc4OC)CC3)nc21 | 1.5 (inactive) |
| C=CCn1c(Sc2ncc([N+](=O)[O-])s2)n[nH]c1=O | 900 |
| C=CCNC(=S)N1CCN(c2ncc3c(=O)c(C(=O)O)cn(CC)c3n2)CC1 | 1.5 (inactive) |
| Cc1cccnc1NC(=O)c1ccc([N+](=O)[O-])o1 | 3 (inactive) |
| O=C(NCc1cccnc1)c1ccc([N+](=O)[O-])o1 | 18.5 |
| CCn1cc(C(=O)O)c(=O)c2cnc(N3CCN(C(=S)NC(=O)c4ccccc4Cl)CC3)nc21 | 2 (inactive) |
| CCn1cc(C(=O)O)c(=O)c2cnc(N3CCN(C(=S)Nc4ccccc4F)CC3)nc21 | 2 (inactive) |
| CCn1cc(C(=O)O)c(=O)c2cnc(N3CCN(C(=S)Nc4ccccc4Cl)CC3)nc21 | 1 (inactive) |
| Cc1sc(NC(=O)c2ccc(Br)o2)c(C#N)c1C | 1.5 (inactive) |
| N#Cc1c(NC(=O)c2ccc([N+](=O)[O-])o2)sc2c1CCCC2 | 1 (inactive) |
| N#Cc1c(NC(=O)c2ccccc2C(=O)O)sc2c1CCCC2 | 1 (inactive) |
| CCn1cc(C(=O)O)c(=O)c2cnc(N3CCN(C(=S)Nc4cccc(C(F)(F)F)c4)CC3)nc21 | 6 |
| CC1(C)Cc2c(sc(NC(=O)c3ccco3)c2C#N)CO1 | 2 (inactive) |
| N#Cc1c(NC(=O)c2cccc(F)c2)sc2c1CCCC2 | 1 (inactive) |
| Cc1ccc(C(=O)Nc2sc3c(c2C#N)CCC3)o1 | 2 (inactive) |
| CCn1cc(C(=O)O)c(=O)c2cnc(N3CCN(C(=S)NC(=O)c4ccco4)CC3)nc21 | 1 (inactive) |
| CCn1cc(C(=O)O)c(=O)c2cnc(N3CCN(C(=S)Nc4ccc5c(c4)OCO5)CC3)nc21 | 1 (inactive) |

| SMILES | fold reduction of recombination |
| --- | --- |
| CCn1cc(C(=O)O)c(=O)c2cnc(N3CCN(C(=S)Nc4ccc(F)cc4)CC3)nc21 | 1 (inactive) |
| CCn1cc(C(=O)O)c(=O)c2cnc(N3CCN(C(=S)NC)CC3)nc21 | 1 (inactive) |
| CCn1cc(C(=O)O)c(=O)c2cnc(N3CCN(C(=S)Nc4ccc5c(c4)OCCO5)CC3)nc21 | 1 (inactive) |
| CCn1cc(C(=O)O)c(=O)c2cc(F)c(N3CCN(C(=S)Nc4cccc(C(F)(F)F)c4)CC3)cc21 | 350 |
| N#Cc1c(NC(=O)c2ccc([N+](=O)[O-])o2)sc2c1CCC2 | 3 (inactive) |
| N#Cc1c(NC(=O)c2cnccn2)sc2c1CCCC2 | 1 (inactive) |
| O=C(Nc1cccc(NC(=O)c2ccccc2Cl)c1)c1ccc([N+](=O)[O-])o1 | 2 (inactive) |
| CCn1cc(C(=O)O)c(=O)c2cnc(N3CCNCC3)nc21 | 50 |
| CCn1cc(C(=O)O)c(=O)c2cnc(N3CCN(C(=S)NC(=O)c4cccc(C)c4)CC3)nc21 | 1 (inactive) |
| N#Cc1c(NC(=O)c2ccc(-c3ccccc3[N+](=O)[O-])o2)sc2c1CCCC2 | 1 (inactive) |
| O=C(Nc1ncccn1)c1ccc([N+](=O)[O-])o1 | 20 |
| N#Cc1c(NC(=O)C2CC=CCC2C(=O)O)sc2c1CCC2 (stereo not drawn) | 1 (inactive) |
| O=C(Nc1ccc(N2CCOCC2)cc1)c1ccc([N+](=O)[O-])o1 | 2 (inactive) |
| CC(=O)Nc1ccc2nc(NC(=O)c3ccc([N+](=O)[O-])o3)sc2c1 | 2 (inactive) |
| CC1CCc2c(sc(NC(=O)c3ccc([N+](=O)[O-])o3)c2N)C1 (stereo not drawn) | 2 (inactive) |
| CCn1cc(C(=O)O)c(=O)c2cnc(N3CCN(C(=S)NCc4ccccc4)CC3)nc21 | 1 (inactive) |
| CCn1cc(C(=O)O)c(=O)c2cnc(N3CCN(C(=S)NC(=O)c4cccnc4)CC3)nc21 | 1 (inactive) |
| CCn1cc(C(=O)O)c(=O)c2cnc(N3CCN(C(=O)Nc4ccccc4)CC3)nc21 | 1 (inactive) |
| CC1CCc2c(sc(NC(=O)c3ccc([N+](=O)[O-])o3)c2C#N)C1 (stereo not drawn) | 2 (inactive) |
| CCn1cc(C(=O)O)c(=O)c2cnc(N3CCN(C(=S)NC(C)c4ccccc4)CC3)nc21 (stereo not drawn) | 1.5 (inactive) |
| CCn1cc(C(=O)O)c(=O)c2cnc(N3CCN(C(=S)Nc4ccccc4)CC3)nc21 | 1 (inactive) |
| O=C(OCC(=O)c1cccs1)c1ccc([N+](=O)[O-])o1 | 2.1 (inactive) |
| Cc1ccc2nc(/C(C#N)=C\c3ccc([N+](=O)[O-])o3)[nH]c2c1 | 3 (inactive) |
| CCn1cc(C(=O)O)c(=O)c2cnc(N3CCN(C(=S)Nc4ccc(Cl)cc4)CC3)nc21 | 1 (inactive) |
